What was measured:
[1] = test system: SK-MEL-5; test: Growth inhibition of human SK-MEL-5 cells after 48 hrs by SRB assay; assay type: functional; conditions: SK-MEL-5, 48 h
How it was run: (§1)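 Run by the NCI Developmental Therapeutics Program: cells in RPMI 1640 with 5% FBS and 2 mM L-glutamine, plated at 5000–40,000 cells/well and grown 24 h before dosing. Drug (DMSO stock) given at five concentrations for 48 h at 37 °C, 5% CO2. Adherent cells fixed with cold TCA, stained with 0.4% SRB and read at 515 nm. GI50, TGI and LC50 taken from the time-zero, control and treated absorbances.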

[2] = test system: CCRF-CEM; test: Growth inhibition of human CCRF-CEM cells after 48 hrs by SRB assay; assay type: functional
How it was run: (§2)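 NCI DTP panel cells grown in RPMI 1640 with 5% FBS and 2 mM L-glutamine, preincubated 24 h, then given five concentrations (10-fold or ½-log dilutions from DMSO stock) for 48 h at 37 °C. Cells fixed with TCA, stained with SRB, absorbance read at 515 nm, with time-zero plates as reference.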

[3] = test system: A498; test: Growth inhibition of human A498 cells after 48 hrs by SRB assay; assay type: functional; conditions: A498, 48 h; how it was run: as §2
[4] = test system: UACC-62; test: Growth inhibition of human UACC62 cells after 48 hrs by SRB assay; assay type: functional; conditions: UACC-62, 48 h; how it was run: as §1
[5] = test system: SK-OV-3; test: Growth inhibition of human SKOV3 cells after 48 hrs by SRB assay; assay type: functional; conditions: SK-OV-3, 48 h; how it was run: as §1
[6] = test system: SF-539; test: Growth inhibition of human SF539 cells after 48 hrs by SRB assay; assay type: functional; conditions: SF-539, 48 h; how it was run: as §2
[7] = test system: HCC 2998; test: Growth inhibition of human HCC2998 cells after 48 hrs by SRB assay; assay type: functional; conditions: HCC 2998, 48 h; how it was run: as §2
[8] = test system: SW-620; test: Growth inhibition of human SW620 cells after 48 hrs by SRB assay; assay type: functional; conditions: SW-620, 48 h; how it was run: as §1
[9] = test system: K562; test: Growth inhibition of human K562 cells after 48 hrs by trypan blue assay; assay type: functional, cell-based; conditions: K562, 48 h
[10] = test system: HT-29; test: Growth inhibition of human HT-29 cells after 48 hrs by SRB assay; assay type: functional; conditions: HT-29, 48 h; how it was run: as §2
[11] = test system: SK-MEL-2; test: Growth inhibition of human SK-MEL-2 cells after 48 hrs by SRB assay; assay type: functional; conditions: SK-MEL-2, 48 h; how it was run: as §1
[12] = test system: OVCAR-8; test: Growth inhibition of human OVCAR8 cells after 48 hrs by SRB assay; assay type: functional; conditions: OVCAR-8, 48 h; how it was run: as §2
[13] = test system: K562; test: Antiproliferative activity against human K562 cells at 10 uM after 48 hrs by trypan blue assay; assay type: functional; conditions: K562, 48 h, read-out: GI
[14] = test system: NCI/ADR-RES; test: Growth inhibition of human NCI/ADR-RES cells after 48 hrs by SRB assay; assay type: functional; how it was run: as §2
[15] = test system: SNB-75; test: Growth inhibition of human SNB75 cells after 48 hrs by SRB assay; assay type: functional; conditions: SNB-75, 48 h; how it was run: as §1
[16] = test system: SF-268; test: Growth inhibition of human SF268 cells after 48 hrs by SRB assay; assay type: functional; conditions: SF-268, 48 h; how it was run: as §2
[17] = test system: Malme-3M; test: Growth inhibition of human MALME-3M cells after 48 hrs by SRB assay; assay type: functional; how it was run: as §2
[18] = test system: IGROV-1; test: Growth inhibition of human IGROV1 cells after 48 hrs by SRB assay; assay type: functional; conditions: IGROV-1, 48 h; how it was run: as §2
[19] = test system: U-251; test: Growth inhibition of human U251 cells after 48 hrs by SRB assay; assay type: functional; conditions: U-251, 48 h; how it was run: as §1
[20] = test system: NCI-H226; test: Growth inhibition of human NCI-H226 cells after 48 hrs by SRB assay; assay type: functional; conditions: NCI-H226, 48 h; how it was run: as §2
[21] = test system: ACHN; test: Growth inhibition of human ACHN cells after 48 hrs by SRB assay; assay type: functional; how it was run: as §2
[22] = test system: OVCAR-3; test: Growth inhibition of human OVCAR3 cells after 48 hrs by SRB assay; assay type: functional; conditions: OVCAR-3, 48 h; how it was run: as §2
[23] = test system: BT-549; test: Growth inhibition of human BT549 cells after 48 hrs by SRB assay; assay type: functional; conditions: BT-549, 48 h; how it was run: as §2
[24] = test system: TK-10; test: Growth inhibition of human TK10 cells after 48 hrs by SRB assay; assay type: functional; conditions: TK-10, 48 h; how it was run: as §1
[25] = test system: DU-145; test: Growth inhibition of human DU145 cells after 48 hrs by SRB assay; assay type: functional; conditions: DU-145, 48 h; how it was run: as §2
[26] = Growth inhibition of human Hs 578T cells after 48 hrs by SRB assay; assay type: functional; how it was run: as §2
[27] = test system: SF-295; test: Growth inhibition of human SF295 cells after 48 hrs by SRB assay; assay type: functional; conditions: SF-295, 48 h; how it was run: as §2
[28] = test system: MOLT-4; test: Growth inhibition of human MOLT4 cells after 48 hrs by SRB assay; assay type: functional; conditions: MOLT-4, 48 h; how it was run: as §2
[29] = test system: T47D; test: Growth inhibition of human T47D cells after 48 hrs by SRB assay; assay type: functional; how it was run: as §1
[30] = test system: M14; test: Growth inhibition of human M14 cells after 48 hrs by SRB assay; assay type: functional; conditions: M14, 48 h; how it was run: as §2
[31] = test system: MDA-MB-435; test: Growth inhibition of human MDA-MB-435 cells after 48 hrs by SRB assay; assay type: functional; conditions: MDA-MB-435, 48 h; how it was run: as §2
[32] = test system: UO-31; test: Growth inhibition of human UO31 cells after 48 hrs by SRB assay; assay type: functional; conditions: UO-31, 48 h; how it was run: as §1
[33] = test system: KM12; test: Growth inhibition of human KM12 cells after 48 hrs by SRB assay; assay type: functional; conditions: KM12, 48 h; how it was run: as §2
[34] = test system: SK-MEL-28; test: Growth inhibition of human SK-MEL-28 cells after 48 hrs by SRB assay; assay type: functional; conditions: SK-MEL-28, 48 h; how it was run: as §1
[35] = test system: A549; test: Growth inhibition of human A549 cells after 48 hrs by SRB assay; assay type: functional; conditions: A549, 48 h; how it was run: as §2
[36] = test system: NCI-H23; test: Growth inhibition of human NCI-H23 cells after 48 hrs by SRB assay; assay type: functional; conditions: NCI-H23, 48 h; how it was run: as §2
[37] = test system: HL-60; test: Growth inhibition of human HL60 cells after 48 hrs by SRB assay; assay type: functional; conditions: HL-60, 48 h; how it was run: as §2
[38] = test system: HCT-116; test: Growth inhibition of human HCT116 cells after 48 hrs by SRB assay; assay type: functional; conditions: HCT-116, 48 h; how it was run: as §2
[39] = test system: 786-0; test: Growth inhibition of human 786-0 cells after 48 hrs by SRB assay; assay type: functional; conditions: 786-0, 48 h; how it was run: as §2
[40] = test system: SNB-19; test: Growth inhibition of human SNB19 cells after 48 hrs by SRB assay; assay type: functional; conditions: SNB-19, 48 h; how it was run: as §1
[41] = test system: MDA-MB-231; test: Growth inhibition of human MDA-MB-231 cells after 48 hrs by SRB assay; assay type: functional; conditions: MDA-MB-231, 48 h; how it was run: as §2
[42] = test system: NCI-H522; test: Growth inhibition of human NCI-H522 cells after 48 hrs by SRB assay; assay type: functional; conditions: NCI-H522, 48 h; how it was run: as §2
[43] = test system: MCF7; test: Growth inhibition of human MCF7 cells after 48 hrs by SRB assay; assay type: functional; conditions: MCF7, 48 h; how it was run: as §2
[44] = test system: MDA-MB-468; test: Growth inhibition of human MDA-MB-468 cells after 48 hrs by SRB assay; assay type: functional; conditions: MDA-MB-468, 48 h; how it was run: as §2
[45] = test system: K562; test: Growth inhibition of human K562 cells after 48 hrs by SRB assay; assay type: functional; conditions: K562, 48 h; how it was run: as §2
[46] = test system: UACC-257; test: Growth inhibition of human UACC257 cells after 48 hrs by SRB assay; assay type: functional; conditions: UACC-257, 48 h; how it was run: as §1
[47] = test system: OVCAR-4; test: Growth inhibition of human OVCAR4 cells after 48 hrs by SRB assay; assay type: functional; conditions: OVCAR-4, 48 h; how it was run: as §2
[48] = test system: COLO 205; test: Growth inhibition of human COLO205 cells after 48 hrs by SRB assay; assay type: functional; conditions: COLO 205, 48 h; how it was run: as §2
[49] = test system: SN12C; test: Growth inhibition of human SN12C cells after 48 hrs by SRB assay; assay type: functional; how it was run: as §1
[50] = test system: HCT-15; test: Growth inhibition of human HCT15 cells after 48 hrs by SRB assay; assay type: functional; conditions: HCT-15, 48 h; how it was run: as §2
[51] = test system: LOX IMVI; test: Growth inhibition of human LOXIMVI cells after 48 hrs by SRB assay; assay type: functional; how it was run: as §2
[52] = test system: NCI-H460; test: Growth inhibition of human NCI-H460 cells after 48 hrs by SRB assay; assay type: functional; conditions: NCI-H460, 48 h; how it was run: as §2
[53] = test system: HOP-62; test: Growth inhibition of human HOP62 cells after 48 hrs by SRB assay; assay type: functional; conditions: HOP-62, 48 h; how it was run: as §2
[54] = test system: OVCAR-5; test: Growth inhibition of human OVCAR5 cells after 48 hrs by SRB assay; assay type: functional; conditions: OVCAR-5, 48 h; how it was run: as §2
[55] = test system: EKVX; test: Growth inhibition of human EKVX cells after 48 hrs by SRB assay; assay type: functional; how it was run: as §2
[56] = test system: HOP-92; test: Growth inhibition of human HOP92 cells after 48 hrs by SRB assay; assay type: functional; conditions: HOP-92, 48 h; how it was run: as §2
[57] = test system: CAKI-1; test: Growth inhibition of human Caki1 cells after 48 hrs by SRB assay; assay type: functional; conditions: CAKI-1, 48 h; how it was run: as §2
[58] = test system: PC-3; test: Growth inhibition of human PC3 cells after 48 hrs by SRB assay; assay type: functional; conditions: PC-3, 48 h; how it was run: as §2

- GI50 [1]: 1.01 µM
- GI50 [2]: 2.36 µM
- GI50 [5]: 2.79 µM
- GI50 [7]: 6.45 µM
- GI50 [8]: 3.3 µM
- IC50 [9]: 5.5 µM
- GI50 [10]: 2.31 µM
- GI50 [11]: 4.75 µM
- GI50 [12]: 7.49 µM
- GI50 [19]: 4.13 µM
- GI50 [20]: 7.28 µM
- GI50 [21]: 13.5 µM
- GI50 [22]: 2.18 µM
- GI50 [23]: 4.88 µM
- GI50 [25]: 3.66 µM
- GI50 [28]: 3.56 µM
- GI50 [29]: 4.2 µM
- GI50 [31]: 0.66 µM
- GI50 [34]: 5.24 µM
- GI50 [35]: 5.81 µM
- GI50 [36]: 3.38 µM
- GI50 [37]: 1.77 µM
- GI50 [38]: 3.2 µM
- GI50 [39]: 4 µM
- GI50 [41]: 7.26 µM
- GI50 [42]: 2.83 µM
- GI50 [43]: 3.48 µM
- GI50 [44]: 3.12 µM
- GI50 [45]: 1.11 µM
- GI50 [47]: 11.4 µM
- GI50 [48]: 1.84 µM
- GI50 [50]: 3.77 µM
- GI50 [52]: 3.59 µM
- GI50 [54]: 8.2 µM
- GI50 [58]: 3.97 µM
SMILES: Cc1ccc(NC(=O)/C=C/c2ccccc2)c(C(N)=O)c1
- GI50 [3]: 5.56 µM
- GI50 [4]: 3.77 µM
- GI50 [6]: 2.05 µM
- inhibition of growth at 10 µM [13]: 65.4%
- GI50 [14]: 2.79 µM
- GI50 [15]: 3.18 µM
- GI50 [16]: 10.9 µM
- GI50 [17]: 7.59 µM
- GI50 [18]: 4.37 µM
- GI50 [24]: 25.8 µM
- GI50 [26]: 1.94 µM
- GI50 [27]: 3.14 µM
- GI50 [30]: 2.35 µM
- GI50 [32]: 9.62 µM
- GI50 [33]: 2.94 µM
- GI50 [40]: 5.69 µM
- GI50 [46]: 17 µM
- GI50 [49]: 9.63 µM
- GI50 [51]: 7.65 µM
- GI50 [53]: 7.74 µM
- GI50 [55]: 5.18 µM
- GI50 [56]: 11.4 µM
- GI50 [57]: 8.92 µM
